Arbovirus inh = antivirals against arbovirus infection | arbovirus infection cell-based antiviral screen | inhibition, % at 10 µM | 200,000 compounds, 0.37% hits; in the data active = inhibition above about 30%
TNAP inh noacc = TNAP (human) inhibition, acceptor-free conditions; P05186; purified TNAP, CDP-star luminescence, 30 min; inhibition, % at 20 µM; 200,000 compounds, 0.26% hits;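 active = tissue-nonspecific alkaline phosphatase inhibition above about 50% at 20 µM in the single-dose screen, limit read from the data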
PKD1 inh = inhibitors of human PKD1 kinase; PKD1 kinase fluorescence polarization assay; inhibition, % (test concentration not listed); 200,000 compounds, 0.056% hits; Q15139; in the data active = inhibition above about 50%
Target sequence (Q15139 whole entry, looked up): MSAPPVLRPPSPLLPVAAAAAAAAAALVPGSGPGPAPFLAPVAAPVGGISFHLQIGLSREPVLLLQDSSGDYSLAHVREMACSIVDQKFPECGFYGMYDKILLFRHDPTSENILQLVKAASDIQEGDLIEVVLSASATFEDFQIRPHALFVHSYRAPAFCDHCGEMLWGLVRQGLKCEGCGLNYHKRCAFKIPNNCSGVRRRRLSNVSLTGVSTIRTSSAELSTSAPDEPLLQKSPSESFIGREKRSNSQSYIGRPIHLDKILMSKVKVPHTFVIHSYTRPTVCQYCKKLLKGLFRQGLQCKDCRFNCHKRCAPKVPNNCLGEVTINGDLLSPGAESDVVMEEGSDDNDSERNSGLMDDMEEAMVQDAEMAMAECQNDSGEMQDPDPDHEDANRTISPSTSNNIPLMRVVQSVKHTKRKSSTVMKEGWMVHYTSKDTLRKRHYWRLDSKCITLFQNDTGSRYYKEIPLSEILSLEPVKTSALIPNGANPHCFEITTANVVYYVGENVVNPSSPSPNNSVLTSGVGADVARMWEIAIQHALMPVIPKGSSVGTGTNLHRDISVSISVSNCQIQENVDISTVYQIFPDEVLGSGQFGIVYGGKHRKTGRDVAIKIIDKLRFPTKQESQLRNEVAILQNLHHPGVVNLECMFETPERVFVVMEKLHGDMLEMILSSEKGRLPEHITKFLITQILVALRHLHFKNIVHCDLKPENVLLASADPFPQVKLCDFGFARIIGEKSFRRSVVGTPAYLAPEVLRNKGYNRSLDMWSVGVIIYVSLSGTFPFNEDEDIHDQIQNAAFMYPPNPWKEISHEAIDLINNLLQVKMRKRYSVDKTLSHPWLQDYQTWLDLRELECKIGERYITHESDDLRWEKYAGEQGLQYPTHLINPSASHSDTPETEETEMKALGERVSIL
TNAP inh hi DEA = inhibitors of human TNAP at high phosphate acceptor concentration | P05186 | inhibition, % at 20 µM | AID 1135 | 200,000 compounds, 0.03% hits | purified TNAP, CDP-star luminescence, 1 M DEA;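 active = over 50% inhibition of tissue-nonspecific alkaline phosphatase at 20 µM in the single-dose screen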
TNAP act hiacc = activators of human TNAP at high phosphate acceptor concentration | 200,000 tested, under 10 active | activation factor at 20 µM | purified TNAP, CDP-star luminescence, 1 M DEA, 30 min; stronger effect = higher value; 0 = EDTA background, 1 = DMSO-only activity;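 active = activation factor at least 2 at 20 µM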
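Control set: EDTA negative control, DMSO positive control / Assay system: human TNAP / Quantity: TNAP 1/800 final / Evaluation: TNAP activation factor scaled between EDTA and DMSO control wells / Measured by: luminescent substrate turnover signal / Compound dosing: one dose, 20 µM / Times: 30 min enzyme reaction at room temperature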
Numbers stand for hits; . = inactive. Most compounds without a hit are left out; they make up all but 0.72% or so of the library.

SMILES | Arbovirus inh | TNAP inh noacc | PKD1 inh | TNAP inh hi DEA | TNAP act hiacc
CCn1c(SCC(=O)N2CCCCC2)nc(O)cc1=O | . | . | . | . | .
O=C1c2[nH]nc(-c3ccccc3O)c2C(c2ccc(F)cc2)N1CC1CCCO1 (stereo not given) | 33 | . | . | . | .
Cc1ccc(NS(=O)(=O)c2cc([N+](=O)[O-])ccc2NNC(=S)Nc2cc(C)ccc2C)c(C)c1 | . | . | . | . | .
O=P(O)(O)c1ccccc1OCCCCCOc1ccccc1P(=O)(O)O | . | 88.9 | . | . | .
CSc1nc(-c2ccc(Cl)cc2)nn1S(=O)(=O)c1ccccc1 | . | . | . | . | .
CC(C)NC(=O)c1cc(-c2ccc(Br)cc2)on1 | . | . | . | . | .
CC1=CC(C)C2COC(c3ccc[n+](C)c3)C1C2C (stereo not given) | . | . | . | . | .
CC1CCCCN1C(=O)COC(=O)c1n[nH]c2ccccc12 (stereo not given) | . | 55.2 | . | . | .
O=C(O)c1ccc(CSc2ccccn2)cc1 | . | . | . | . | .
Cc1noc(C(=O)Nc2sc3c(c2C#N)CCC3)c1Cl | 32 | . | . | . | .
Cc1nnc(NC(=O)CSc2ccc3nnc(-c4cccnc4)n3n2)s1 | . | . | . | . | .
Cc1cccc(C)c1NC(=S)NCCc1ccc(O)c(O)c1 | . | 60.1 | . | . | .
COC(=O)[C@@H](NC(=O)O[C@@H]1C(=O)c2cc(Br)ccc2O[C@H]1c1cccc(OC)c1)C(C)C | . | . | . | . | .
O=C(N/N=C/c1ccco1)c1cc(-c2cccs2)[nH]n1 | . | 87 | . | . | .
N#Cc1sc2nc(-c3cccs3)cc(-c3ccc(F)cc3)c2c1N | 36.6 | . | . | . | .
CCOc1ccc(-c2csc(NC(=O)CSC3=NC(=O)CN3C(C)=O)n2)c2ccccc12 | . | . | . | . | .
CCOc1ccc(-c2csc(NC(=O)CSCC(=O)O)n2)c2ccccc12 | 32 | . | . | . | .
O=C(CSc1nc2nn(-c3ccccc3)c(=O)c-2c2n1CCCCC2)NCCc1ccccc1 | 31.8 | . | . | . | .
COc1ccc2c3c(cccc13)C(=O)N(O)C2=O | . | . | . | . | .
CC(=O)C1=C(c2cccc([N+](=O)[O-])c2)N(C(C)=O)n2c(C)nnc2S1 | . | 62.9 | . | . | .
O=C(O)c1ccccc1CSc1ccccn1 | 32.5 | . | . | . | .
CC(C)Oc1ccc(C(CC(=O)O)NC(=O)C(Sc2ccccc2)c2ccccc2)cc1 (stereo not given) | . | . | . | . | .
CN(Cc1ccccc1)c1nc(N)c([N+](=O)[O-])c(NCc2ccccc2)n1 | 36.2 | . | . | . | .
COc1ccc(Cl)cc1-n1c(C)ccc1C | . | . | . | . | .
O=C(O)CNC(=O)c1ccccc1Br | . | . | . | . | .
SMILES | Arbovirus inh | TNAP inh noacc | PKD1 inh | TNAP inh hi DEA | TNAP act hiacc
COC(=O)c1ccc2c(c1)C(=O)/C(=C/c1ccc(O)cc1)O2 | . | . | . | 55 | .
Cc1ccc(Nc2cc(C)nc(-c3ccccc3O)n2)cc1 | . | . | . | . | .
CSCCC(NC(=O)c1ccccc1C)C(=O)O (stereo not given) | . | . | . | . | .
Clc1ccc(CN(Cc2ccc(Cl)cc2)c2nn[nH]n2)cc1 | 38.3 | . | . | . | .
CS(=O)(=O)n1nc(-c2ccc(Cl)cc2)nc1SCc1ccccc1 | . | 68 | . | . | .
N#CCCN(Cc1cccnc1)C(=S)Nc1ccc(OC(F)F)cc1 | 30.9 | . | . | . | .
Cc1cccc(N2CCN(C(=O)C3COc4ccccc4O3)CC2)c1C (stereo not given) | 36.4 | . | . | . | .
Cc1ccc(-n2nc(C)c(Sc3ccccc3[N+](=O)[O-])c2N)cc1 | . | . | . | . | .
CC1(C)CC(=O)c2c(-c3cccnc3)n[nH]c2C1 | . | 71.9 | . | . | .
COc1cc(CCN2C(=O)N[C@@H](CCc3ccccc3)C(C(C)=O)=C2C)cc(OC)c1OC | . | . | . | . | .
Cc1cc(N=Cc2c(O)ccc3cc(Br)ccc23)no1 | 55 | . | . | . | .
COCCN1Cc2cccc(C(=O)N3CCN(c4cc(C)ccc4C)CC3)c2C1=O | . | . | . | . | .
COc1ccc(CN(C(=O)Cn2nnc(-c3ccc(C)o3)n2)C(C(=O)NCC2CCCO2)c2ccco2)cc1 (stereo not given) | . | . | . | . | .
COc1ccc(-c2[nH]ncc2CNC(C)CCn2cccn2)c(F)c1 (stereo not given) | . | 72.5 | . | . | .
